Measured values from ChEMBL document CHEMBL1157805, “Virtual screening, selection and development of a benzindolone structural scaffold for inhibition of lumazine synthase” (Bioorg Med Chem, 2010).
Calls of active or inactive are those of the source. No cut-off for these calls is given here.

These compounds were tested against 6,7-dimethyl-8-ribityllumazine synthase (Mycobacterium tuberculosis) (UniProt P9WHE9) (assay: Uncompetitive inhibition of Mycobacterium tuberculosis recombinant lumazine synthase).
6,7-dimethyl-8-ribityllumazine synthase (Mycobacterium tuberculosis), sequence (P9WHE9 whole entry): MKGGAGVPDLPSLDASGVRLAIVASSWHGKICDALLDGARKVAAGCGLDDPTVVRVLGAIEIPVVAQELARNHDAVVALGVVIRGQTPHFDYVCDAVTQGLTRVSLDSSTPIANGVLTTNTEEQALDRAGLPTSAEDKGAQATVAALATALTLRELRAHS
Outline: (§1)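 Recombinant M. tuberculosis lumazine synthase (2 μM) in 100 mM Tris-HCl pH 7.0, 100 mM NaCl, 5 mM DTT, 2% DMSO. Dihydroxybutanone phosphate was fixed at 100 μM, pyrimidinedione substrate varied 3–100 μM, and inhibitor 0–200 μM. Reactions were started with the pyrimidinedione substrate. Lumazine formation was read at 408 nm for 30 min at 27 °C. Velocity–substrate data were fitted by nonlinear regression to alternative inhibition models.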
With `O=C1Nc2ccc(S(=O)(=O)NCCCCCOP(=O)(O)O)c3cccc1c23` the inhibition was “Active”.
For `O=C1Nc2ccc(S(=O)(=O)NCCCCCCOP(=O)(O)O)c3cccc1c23`, the inhibition was “Active”.

These compounds were tested on Mycobacterium tuberculosis (assay: Activity at Mycobacterium tuberculosis recombinant riboflavin synthase after 30 mins by fluorescence assay).
Outline: (§2)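 Recombinant M. tuberculosis riboflavin synthase (1 μM) in 100 mM Tris-HCl pH 7.0, 100 mM NaCl, 5 mM DTT, 2% DMSO. 6,7-Dimethyl-8-ribityllumazine substrate was varied 3–60 μM and inhibitor 0–200 μM. Reactions were started with substrate. Riboflavin formation was monitored at 470 nm for 30 min at 27 °C. Velocity–substrate data for all inhibitor levels were fitted by nonlinear regression to alternative inhibition models.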
`O=C1Nc2ccc(S(=O)(=O)NCCCOP(=O)(O)O)c3cccc1c23` gave a kcat of 0.00467 s⁻¹.
Work on `O=C1Nc2ccc(S(=O)(=O)NCCCCOP(=O)(O)O)c3cccc1c23` yielded a kcat of 0.00483 s⁻¹.
Work on `O=C1Nc2ccc(S(=O)(=O)NCCCCCOP(=O)(O)O)c3cccc1c23` yielded a kcat of 0.00933 s⁻¹.
Compound `O=C1Nc2ccc(S(=O)(=O)NCCCCCCOP(=O)(O)O)c3cccc1c23` has a kcat of 0.00933 s⁻¹.
For `CCOC(=O)C(=O)Nc1c(Cl)[nH]c(=O)[nH]c1=O`, the kcat was 0.00567 s⁻¹.
Work on `O=C1Nc2ccc(S(=O)(=O)NCCOP(=O)(O)O)c3cccc1c23` yielded a kcat of 0.005 s⁻¹.

The compounds below were run on Mycobacterium tuberculosis (assay: Uncompetitive inhibition of Mycobacterium tuberculosis recombinant riboflavin synthase).
Outline: as §2
`O=C1Nc2ccc(S(=O)(=O)NCCCCCOP(=O)(O)O)c3cccc1c23` was tested, and the inhibition was “Active”.
For `O=C1Nc2ccc(S(=O)(=O)NCCCCCCOP(=O)(O)O)c3cccc1c23`, the inhibition was “Active”.
For `CCOC(=O)C(=O)Nc1c(Cl)[nH]c(=O)[nH]c1=O`, the inhibition was “Active”.

The compounds below were run against 6,7-dimethyl-8-ribityllumazine synthase (Mycobacterium tuberculosis) (UniProt P9WHE9) (assay: Mixed Inhibition of Mycobacterium tuberculosis recombinant lumazine synthase).
Outline: as §1
In the case of `O=C1Nc2ccc(S(=O)(=O)NCCCOP(=O)(O)O)c3cccc1c23`, the inhibition is reported as “Active”.
With `O=C1Nc2ccc(S(=O)(=O)NCCCCOP(=O)(O)O)c3cccc1c23` the inhibition was “Active”.
For `O=C1Nc2ccc(S(=O)(=O)NCCCCC(F)(F)P(=O)(O)O)c3cccc1c23`, the inhibition was “Active”.
With `CCOC(=O)C(=O)Nc1c(Cl)[nH]c(=O)[nH]c1=O` the inhibition was “Active”.
